According to ChEMBL document CHEMBL1921792, “Synthesis and anticonvulsant activity of trans- and cis-2-(2,6-dimethylphenoxy)-N-(2- or 4-hydroxycyclohexyl)acetamides and their amine analogs” (Bioorg Med Chem, 2011):

How the values were obtained:
Mus musculus [1] = assay: Anticonvulsant activity in ip dosed mouse assessed as protection against maximal electric shock-induced seizures; assay type: functional; conditions: Mus musculus, ip; read-out: ED50
Rattus norvegicus [2] = assay: Anticonvulsant activity in po dosed rat assessed as time to show peak effect of protection against maximal electric shock-induced seizures; assay type: functional
Procedure, shortened: (§1)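 Time-to-peak-effect assay: MES protection read at 0.25–4 h after dosing. Mice ip (60–130 mg/kg), rats po (15 or 30 mg/kg) or ip (30 mg/kg). Groups of 4–8; result is protected/tested.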

Mus musculus [3] = species on record: Mus musculus; assay: Protective index, ratio of TD50 for neurotoxicity in mouse to ED50 for inhibition of maximal electroshock-induced seizures in mouse; assay type: functional
Rattus norvegicus [4] = assay: Neurotoxicity in rat assessed as neurological deficit at 30 mg/kg, po after 4 hrs by rotarod test; assay type: toxicity, organism-based; set-up: dose 30 mg/kg, route oral; conditions: in vivo
Procedure, shortened: (§2)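 Rats given the compound, suspended in 0.5% methylcellulose, by the stated route and dose. Neurological deficit was recorded at the listed times as ataxia and loss of placing response and muscle tone. Reported as number of rats showing toxicity/number tested.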

Mus musculus [5] = assay: Neurotoxicity in mouse assessed as inability to maintain equilibrium on rotarod at 30 mg/kg, ip after 0.5 hrs by rotarod test; assay type: toxicity, organism-based; set-up: dose 30 mg/kg, route intraperitoneal; conditions: in vivo
Procedure, shortened: (§3)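 Drug given ip to mice as a suspension in 0.5% methylcellulose. At the stated time after dosing, each mouse was placed on a 1 inch knurled rod turning at 6 rpm. Neurotoxicity = inability to stay balanced at least 1 min in each of three trials. Scored as animals toxic/animals tested in small groups.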

Rattus norvegicus [6] = assay: Neurotoxicity in rat assessed as neurological deficit at 500 mg/kg, po after 0.5 hrs; assay type: toxicity, organism-based; set-up: dose 500 mg/kg, route oral; conditions: in vivo; procedure, shortened: as §2
Rattus norvegicus [7] = assay: Neurotoxicity in rat assessed as neurological deficit at 500 mg/kg, po after 24 hrs; assay type: toxicity, organism-based; set-up: dose 500 mg/kg, route oral; conditions: in vivo; procedure, shortened: as §2
Mus musculus [8] = assay: Neurotoxicity in mouse assessed as inability to maintain equilibrium on rotarod at 130 mg/kg, ip after 0.25 hrs using rotarod test; assay type: toxicity, organism-based; set-up: dose 130 mg/kg, route intraperitoneal; conditions: in vivo; procedure, shortened: as §3
Mus musculus [9] = assay: Neurotoxicity in mouse assessed as inability to maintain equilibrium on rotarod at 130 mg/kg, ip after 0.5 hrs using rotarod test; assay type: toxicity, organism-based; set-up: dose 130 mg/kg, route intraperitoneal; conditions: in vivo; procedure, shortened: as §3
Rattus norvegicus [10] = assay: Neurotoxicity in rat assessed as neurological deficit at 62.5 mg/kg, po after 24 hrs; assay type: toxicity, organism-based; set-up: dose 62.5 mg/kg, route oral; conditions: in vivo
Procedure, shortened: (§4)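 Rats dosed orally with test agent suspended in 0.5% methylcellulose and observed for up to 24 h (time-to-peak-effect design). Neurological deficit was scored as ataxia with loss of placing response and muscle tone. Two rats per dose per time point; results given as number toxic/number tested.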

Rattus norvegicus [11] = assay: Neurotoxicity in rat assessed as neurological deficit at 250 mg/kg, po after 1 hr; assay type: toxicity, organism-based; set-up: dose 250 mg/kg, route oral; conditions: in vivo; procedure, shortened: as §2
Mus musculus [12] = assay: Neurotoxicity in mouse assessed as inability to maintain equilibrium on rotarod at 130 mg/kg, ip after 1 hr by rotarod test; assay type: toxicity, organism-based; set-up: dose 130 mg/kg, route intraperitoneal; conditions: in vivo; procedure, shortened: as §3
Mus musculus [13] = assay: Neurotoxicity in mouse assessed as inability to maintain equilibrium on rotarod at 30 mg/kg, ip after 4 hrs by rotarod test; assay type: toxicity, organism-based; set-up: dose 30 mg/kg, route intraperitoneal; conditions: in vivo; procedure, shortened: as §3
Rattus norvegicus [14] = assay: Neurotoxicity in rat assessed as neurological deficit at 500 mg/kg, po after 6 hrs; assay type: toxicity, organism-based; set-up: dose 500 mg/kg, route oral; conditions: in vivo; procedure, shortened: as §4
Rattus norvegicus [15] = assay: Neurotoxicity in rat assessed as neurological deficit at 62.5 mg/kg, po after 1 hr; assay type: toxicity, organism-based; set-up: dose 62.5 mg/kg, route oral; conditions: in vivo; procedure, shortened: as §4
Rattus norvegicus [16] = assay: Neurotoxicity in rat assessed as neurological deficit at 125 mg/kg, po after 0.5 hrs; assay type: toxicity, organism-based; set-up: dose 125 mg/kg, route oral; conditions: in vivo; procedure, shortened: as §2
Rattus norvegicus [17] = assay: Neurotoxicity in rat assessed as neurological deficit at 500 mg/kg, po after 2 hrs; assay type: toxicity, organism-based; set-up: dose 500 mg/kg, route oral; conditions: in vivo; procedure, shortened: as §2
Rattus norvegicus [18] = assay: Neurotoxicity in rat assessed as neurological deficit at 250 mg/kg, po after 4 hrs; assay type: toxicity, organism-based; set-up: dose 250 mg/kg, route oral; conditions: in vivo; procedure, shortened: as §2
[19] = Neurotoxicity in po dosed rat assessed as neurological deficit […]; assay type: toxicity, organism-based; conditions: in vivo
Procedure, shortened: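 Rats dosed orally with a suspension in 0.5% methylcellulose. Neurological deficit judged by ataxia and loss of placing response and muscle tone.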

Rattus norvegicus [20] = assay: Neurotoxicity in rat assessed as neurological deficit at 500 mg/kg, po after 0.25 hrs; assay type: toxicity, organism-based; set-up: dose 500 mg/kg, route oral; conditions: in vivo; procedure, shortened: as §2
Rattus norvegicus [21] = assay: Neurotoxicity in rat assessed as neurological deficit at 62.5 mg/kg, po after 6 hrs; assay type: toxicity, organism-based; set-up: dose 62.5 mg/kg, route oral; conditions: in vivo; procedure, shortened: as §4
Mus musculus [22] = assay: Neurotoxicity in mouse assessed as inability to maintain equilibrium on rotarod at 300 mg/kg, ip after 4 hrs by rotarod test; assay type: toxicity, organism-based; set-up: dose 300 mg/kg, route intraperitoneal; conditions: in vivo; procedure, shortened: as §3
Rattus norvegicus [23] = assay: Neurotoxicity in rat assessed as neurological deficit at 125 mg/kg, po after 4 hrs; assay type: toxicity, organism-based; set-up: dose 125 mg/kg, route oral; conditions: in vivo; procedure, shortened: as §2
[24] = Neurotoxicity in ip dosed mouse assessed as inability to maintain equilibrium on rotarod by rotarod test; assay type: toxicity, organism-based; conditions: in vivo
Procedure, shortened: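 Mice dosed ip with a suspension in 0.5% methylcellulose, then placed on a 1 inch knurled plastic rod rotating at 6 rpm. Toxicity = failure to keep equilibrium for at least 1 min in each of three trials.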

Rattus norvegicus [25] = assay: Neurotoxicity in rat assessed as neurological deficit at 30 mg/kg, po after 2 hrs […]; assay type: toxicity, organism-based; set-up: dose 30 mg/kg, route oral; conditions: in vivo; procedure, shortened: as §2
Mus musculus [26] = assay: Neurotoxicity in mouse assessed as inability to maintain equilibrium on rotarod at 300 mg/kg, ip after 0.5 hrs by rotarod test; assay type: toxicity, organism-based; set-up: dose 300 mg/kg, route intraperitoneal; conditions: in vivo; procedure, shortened: as §3
Mus musculus [27] = assay: Anticonvulsant activity in ip dosed mouse assessed as time to show peak effect of protection against maximal electric shock-induced seizures; assay type: functional; procedure, shortened: as §1

Cc1cccc(C)c1OCC(=O)NC1CCCCC1O.Cl (racemic; 1)
2.475: Ratio TD50/ED50 (Mus musculus [3])
0.25 h: Time (Rattus norvegicus [2]) | Time (Mus musculus [27])
Toxic: Activity (Mus musculus [8]) | Activity (Mus musculus [26])
> 500 mg/kg: TD50 [19]
106 mg/kg: TD50 [24]
43 mg/kg: ED50 (Mus musculus [1])
Non-toxic: Activity (Rattus norvegicus [4]) | Activity (Mus musculus [5]) | Activity (Rattus norvegicus [6]) | Activity (Rattus norvegicus [7]) | Activity (Mus musculus [9]) | Activity (Rattus norvegicus [10]) | Activity (Rattus norvegicus [11]) | Activity (Mus musculus [12]) | Activity (Mus musculus [13]) | Activity (Rattus norvegicus [14]) | Activity (Rattus norvegicus [15]) | Activity (Rattus norvegicus [16]) | Activity (Rattus norvegicus [17]) | Activity (Rattus norvegicus [18]) | Activity (Rattus norvegicus [20]) | Activity (Rattus norvegicus [21]) | Activity (Mus musculus [22]) | Activity (Rattus norvegicus [23]) | Activity (Rattus norvegicus [25])
